Assay results reported in ChEMBL document CHEMBL5344483, “Design and synthesis of novel chloropyridazine hybrids as promising anticancer agents acting by apoptosis induction and PARP-1 inhibition through a molecular hybridization strategy” (RSC Med Chem, 2024).
Activity calls are given as the source filed them. The calls are words filed in the database; no cut-off is given here.

Legend:
[1] = molecular target: T1, Poly [ADP-ribose] polymerase 1 (Homo sapiens, UniProt P09874); experiment: Inhibition of PARP1 (unknown origin) by ELISA
T1 sequence (P09874 whole entry): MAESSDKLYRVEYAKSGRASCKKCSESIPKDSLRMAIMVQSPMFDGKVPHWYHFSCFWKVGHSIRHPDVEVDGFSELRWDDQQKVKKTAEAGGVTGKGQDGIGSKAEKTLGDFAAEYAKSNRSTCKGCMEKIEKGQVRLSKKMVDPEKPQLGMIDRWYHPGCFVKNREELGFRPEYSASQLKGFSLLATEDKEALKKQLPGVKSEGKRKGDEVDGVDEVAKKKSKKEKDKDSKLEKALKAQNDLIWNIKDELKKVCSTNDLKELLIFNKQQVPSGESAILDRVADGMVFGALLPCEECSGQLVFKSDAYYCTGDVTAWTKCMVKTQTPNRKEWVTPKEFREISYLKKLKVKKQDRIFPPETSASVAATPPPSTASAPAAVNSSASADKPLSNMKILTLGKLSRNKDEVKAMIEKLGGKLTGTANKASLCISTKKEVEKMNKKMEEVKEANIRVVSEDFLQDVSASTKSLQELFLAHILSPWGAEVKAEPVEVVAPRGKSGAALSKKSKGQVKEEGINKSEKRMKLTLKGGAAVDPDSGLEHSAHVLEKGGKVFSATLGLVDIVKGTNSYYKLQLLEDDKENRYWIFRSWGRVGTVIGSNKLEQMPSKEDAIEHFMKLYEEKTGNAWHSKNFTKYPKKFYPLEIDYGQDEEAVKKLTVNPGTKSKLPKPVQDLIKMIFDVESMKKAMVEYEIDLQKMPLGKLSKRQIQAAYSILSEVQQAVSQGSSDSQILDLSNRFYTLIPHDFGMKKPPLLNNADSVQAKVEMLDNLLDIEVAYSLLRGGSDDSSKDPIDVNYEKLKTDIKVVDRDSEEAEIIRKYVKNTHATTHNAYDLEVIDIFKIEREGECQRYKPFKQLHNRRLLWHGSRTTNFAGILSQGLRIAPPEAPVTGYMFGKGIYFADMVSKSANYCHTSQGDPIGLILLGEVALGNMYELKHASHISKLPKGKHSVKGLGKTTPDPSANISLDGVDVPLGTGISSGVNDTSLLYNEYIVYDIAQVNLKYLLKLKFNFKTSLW

MDA-MB-231 = experiment: Antiproliferative activity against human MDA-MB-231 cells assessed as reduction in cell growth by coomassie Brilliant Blue staining based analysis; type: functional
HCT-116 = experiment: Anticancer activity against human HCT-116 cells assessed as growth inhibition at 100 microg/mL by SRB assay relative to control; type: functional; conditions: read-out: GI
Outline: (§1)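 Cells seeded at 3×10^3 per well and allowed to attach for 24 h. Treated with 100 µg/mL compound for 48 h, triplicate wells, with a 1% v/v DMSO vehicle control. Fixed in 20% TCA, stained with 0.4% SRB, and OD read at 570 nm. Survival fraction is treated OD/control OD.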

HNO 97 cell line [2] = experiment: Induction of cell cycle arrest in human HNO97 cells assessed as cell population at G2-M phase by flow cytometry (reference value: 2.42%); type: functional
SK-BR-3 = experiment: Anticancer activity against human SK-BR-3 cells assessed as growth inhibition at 100 microg/mL by SRB assay relative to control; type: functional; conditions: read-out: GI; outline: as §1
FaDu [3] = experiment: Cytotoxicity against human FaDu cells by SRB assay; type: functional, cell-based
Outline: (§2)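 Cells seeded at 3×10^3 per well and allowed to attach for 24 h. Exposed to […], 12.5, 25 and 50 µg/mL for 48 h, triplicate wells per concentration, with a 1% v/v DMSO vehicle. Fixed in 20% TCA, stained with 0.4% SRB, and OD read at 570 nm. IC50 from sigmoidal dose-response fit of survival fraction (treated/control OD).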

HNO 97 cell line [4] = experiment: Cytotoxicity against human HNO97 cells by SRB assay; type: functional, cell-based; outline: as §2
HNO 97 cell line [5] = experiment: Induction of apoptosis in human HNO97 cells assessed as measuring fold decrease in Bcl-2 protein expression level by sandwiched immunoassay relative to control; type: functional
Outline: (§3)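 Sandwich ELISA on antibody-precoated wells. Sample incubated 1 h at 37 °C, then biotin-conjugated detection antibody 1 h at 37 °C, then avidin-HRP 30 min at 37 °C, with washes between steps. TMB substrate 10–20 min at 37 °C in the dark, stopped with sulphuric acid, read at 450 nm. Duplicate readings, zero-standard subtracted, quantified against a 7-point standard curve.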

HNO 97 cell line [6] = experiment: Induction of cell cycle arrest in human HNO97 cells assessed as cell population at S phase by flow cytometry (reference value: 34.27%); type: functional
HNO 97 cell line [7] = experiment: Induction of apoptosis in human HNO97 cells assessed as measuring fold increase in Bax protein expression level by sandwiched immunoassay relative to control; type: functional; outline: as §3
HNO 97 cell line [8] = experiment: Induction of apoptosis in human HNO97 cells assessed as measuring fold increase in caspase-6 protein expression level by sandwiched immunoassay relative to control; type: functional; outline: as §3
NCI-H460 = experiment: Anticancer activity against human NCI-H460 cells assessed as growth inhibition at 100 microg/mL by SRB assay relative to control; type: functional; conditions: read-out: GI; outline: as §1
MDA-MB-468 [9] = experiment: Anticancer activity against human MDA-MB-468 cells assessed as growth inhibition at 100 microg/mL by SRB assay relative to control; type: functional; conditions: read-out: GI; outline: as §1
MDA-MB-468 [10] = experiment: Cytotoxicity against human MDA-MB-468 cells by SRB assay; type: functional, cell-based; outline: as §2
HNO 97 cell line [11] = experiment: Induction of apoptosis in human HNO97 cells assessed as measuring fold increase in caspase-3 protein expression level by sandwiched immunoassay relative to control; type: functional; outline: as §3
[12] = Cytotoxicity against human HSF (VGS) cells assessed as growth inhibition at 100 microg/mL by SRB assay relative to control; type: toxicity, cell-based; conditions: at 100 µg/mL, read-out: GI
HNO 97 cell line [13] = experiment: Induction of apoptosis in human HNO97 cells assessed as measuring fold increase in p53 protein expression level by sandwiched immunoassay relative to control; type: functional; outline: as §3
MCF7 = experiment: Anticancer activity against human MCF7 cells assessed as growth inhibition at 100 microg/mL by SRB assay relative to control; type: functional; conditions: read-out: GI; outline: as §1
A549 = experiment: Anticancer activity against human A549 cells assessed as growth inhibition at 100 microg/mL by SRB assay relative to control; type: functional; conditions: read-out: GI; outline: as §1
HNO 97 cell line [14] = experiment: Induction of cell cycle arrest in human HNO97 cells assessed as cell population at G0-G1 phase by flow cytometry (reference value: 63.31%); type: functional
FaDu [15] = experiment: Anticancer activity against human FaDu cells assessed as growth inhibition at 100 microg/mL by SRB assay relative to control; type: functional; conditions: read-out: GI; outline: as §1
HNO 97 cell line [16] = experiment: Induction of apoptosis in human HNO97 cells assessed as measuring fold decrease in CK 18 protein expression level by sandwiched immunoassay relative to control; type: functional; outline: as §3
Huh-7 = experiment: Anticancer activity against human Huh-7 cells assessed as growth inhibition at 100 microg/mL by SRB assay relative to control; type: functional; conditions: read-out: GI; outline: as §1
A-375 = experiment: Anticancer activity against human A-375 cells assessed as growth inhibition at 100 microg/mL by SRB assay relative to control; type: functional; conditions: read-out: GI; outline: as §1
[17] = molecular target: T1, Poly [ADP-ribose] polymerase 1; experiment: Inhibition of human PARP-1 in MDA-MB-231 cells assessed as accumulation of cleaved PARP-1 by immunoblot analysis; type: cell-based
Outline: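 Drug-treated cells lysed and protein measured by BCA. Lysate (30 µg) separated by SDS-PAGE and transferred to PVDF. Probed with anti-PARP1 primary antibody (1:1000), then HRP-conjugated secondary (1:10,000), with alpha-tubulin as loading probe. Detected by ECL. Blots representative of at least three independent experiments.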

HeLa = experiment: Anticancer activity against human HeLa cells assessed as growth inhibition at 100 microg/mL by SRB assay relative to control; type: functional; conditions: read-out: GI; outline: as §1
HNO 97 cell line [18] = experiment: Anticancer activity against human HNO97 cells assessed as growth inhibition at 100 microg/mL by SRB assay relative to control; type: functional; conditions: read-out: GI; outline: as §1

| Compound | IC50 [1] [µM] | Activity (MDA-MB-231) | inhibition of growth at 100 µg/mL (HCT-116) [%] | inhibition of growth at 100 µg/mL (SK-BR-3) [%] | IC50 (FaDu [3]) [µM] | IC50 (HNO 97 cell line [4]) [µM] | fold change (FC) (HNO 97 cell line [5]) | fold change (FC) (HNO 97 cell line [7]) | fold change (FC) (HNO 97 cell line [8]) | inhibition of growth at 100 µg/mL (NCI-H460) [%] | inhibition of growth at 100 µg/mL (MDA-MB-468 [9]) [%] | IC50 (MDA-MB-468 [10]) [µM] | inhibition at 100 microg/mL [12] [%] | inhibition of growth at 100 µg/mL (MCF7) [%] | inhibition of growth at 100 µg/mL (A549) [%] | inhibition of growth at 100 µg/mL (FaDu [15]) [%] | inhibition of growth at 100 µg/mL (Huh-7) [%] | inhibition of growth at 100 µg/mL (A-375) [%] | inhibition of growth at 100 µg/mL (HeLa) [%] | inhibition of growth at 100 µg/mL (HNO 97 cell line [18]) [%] | also measured |
| --- | --- | --- | --- | --- | --- | --- | --- | --- | --- | --- | --- | --- | --- | --- | --- | --- | --- | --- | --- | --- | --- |
| CC1(COc2ccc(/C=C3/SC(O)=NC3=O)cc2)CCCCC1 | 25 | – | – | – | – | – | – | – | – | – | – | – | – | – | – | – | – | – | – | – | – |
| COc1cc(O)ccc1C(=O)/C=C/c1ccc(O)cc1 | 1.92 | – | – | – | – | – | – | – | – | – | – | – | – | – | – | – | – | – | – | – | – |
| O=c1[nH]nc2c3c(cccc13)Oc1ccc(CN3CCC(O)CC3)cc1-2 [E-7016] | 3 | – | – | – | – | – | – | – | – | – | – | – | – | – | – | – | – | – | – | – | – |
| Nc1ccc(C(=O)/C=C/c2ccc(Oc3ccc(Cl)nn3)cc2)cc1 | – | Active | 66.9 | 77.5 | 27 | 12.2 | 0.59 | 14.9 | 9.76 | 61.3 | 95 | 11.4 | 68.1 | 67.9 | 66.5 | 86.7 | 73.9 | 56.1 | 82.3 | 89.1 | Activity (HNO 97 cell line [2]): 1.05%; Activity (HNO 97 cell line [6]): 15.66%; fold change (FC) (HNO 97 cell line [11]): 7.55; fold change (FC) (HNO 97 cell line [13]): 3.9; Activity (HNO 97 cell line [14]): 83.28%; fold change (FC) (HNO 97 cell line [16]): 0.54; inhibition [17]: Active |
| COC1CCN(C(=O)c2cc(Cc3n[nH]c(=O)c4ccccc34)ccc2F)CC1 [AZD2461] | 0.002 | – | – | – | – | – | – | – | – | – | – | – | – | – | – | – | – | – | – | – | – |
| CC(=O)Nc1ccc(C(=O)/C=C/c2ccc(Oc3ccc(Cl)nn3)cc2)cc1 | – | Active | 54.5 | 71.3 | 30.6 | 21.6 | – | – | – | 63.3 | 89.7 | 81.5 | 70.2 | 75 | 69.3 | 86.5 | 77.5 | 71.7 | 62.9 | 85.5 | inhibition [17]: Active |
| O=C(/C=C/c1ccc(Oc2ccc(Cl)nn2)cc1)c1ccc(OCc2ccc(Cl)cc2Cl)cc1 | – | Active | 75.1 | 60.9 | 60.6 | 11.1 | 0.66 | 11.54 | 9.79 | 52.4 | 84.2 | 21.5 | 50.7 | 54.4 | 65 | 81.6 | 67.8 | 70.5 | 55 | 83.3 | Activity (HNO 97 cell line [2]): 8.57%; Activity (HNO 97 cell line [6]): 25.13%; fold change (FC) (HNO 97 cell line [11]): 8.7; fold change (FC) (HNO 97 cell line [13]): 5.75; Activity (HNO 97 cell line [14]): 66.3%; fold change (FC) (HNO 97 cell line [16]): 0.5 |
| Cc1ccc(C(=O)/C=C/c2ccc(Oc3ccc(Cl)nn3)cc2)cc1 | – | Active | 78.5 | 70.6 | 120 | 15.7 | – | – | – | 72.4 | 88 | 74.1 | 67.8 | 72.4 | 74.1 | 80.2 | 75.4 | 69.1 | 72.4 | 84.8 | – |
| CC(=O)Nc1cccc(C(=O)/C=C/c2ccc(Oc3ccc(Cl)nn3)cc2)c1 | – | Active | 77.8 | 55.5 | – | 13 | 0.65 | 18.26 | 10.49 | 69.6 | 91.1 | 30.1 | 70 | 68.7 | 71.5 | 66.3 | 70.8 | 73 | 73.9 | 83.7 | fold change (FC) (HNO 97 cell line [11]): 9.44; fold change (FC) (HNO 97 cell line [13]): 7.01; fold change (FC) (HNO 97 cell line [16]): 0.43; inhibition [17]: Active |
